{"source": "paper PMC7161550", "about": "(British Journal of Pharmacology, 2020)", "key": {"[1]": {"assay_type": "in vivo", "conditions": "rat, after BIA 10‐2474 10 mg·kg^−1 p.o."}, "COS‐hFAAH cells": {"test_system": "COS‐hFAAH cells", "assay": "Quantification of compounds in COS‐hFAAH supernatant, cell lysates and medium", "assay_type": "in vitro ADME", "conditions": "1, 3 and 24 hr"}, "[2]": {"biological_target": "T1, mouse brain fatty acid amide hydrolase (FAAH) (Mus musculus, UniProt O08914)", "T1 sequence (O08914 1-579)": "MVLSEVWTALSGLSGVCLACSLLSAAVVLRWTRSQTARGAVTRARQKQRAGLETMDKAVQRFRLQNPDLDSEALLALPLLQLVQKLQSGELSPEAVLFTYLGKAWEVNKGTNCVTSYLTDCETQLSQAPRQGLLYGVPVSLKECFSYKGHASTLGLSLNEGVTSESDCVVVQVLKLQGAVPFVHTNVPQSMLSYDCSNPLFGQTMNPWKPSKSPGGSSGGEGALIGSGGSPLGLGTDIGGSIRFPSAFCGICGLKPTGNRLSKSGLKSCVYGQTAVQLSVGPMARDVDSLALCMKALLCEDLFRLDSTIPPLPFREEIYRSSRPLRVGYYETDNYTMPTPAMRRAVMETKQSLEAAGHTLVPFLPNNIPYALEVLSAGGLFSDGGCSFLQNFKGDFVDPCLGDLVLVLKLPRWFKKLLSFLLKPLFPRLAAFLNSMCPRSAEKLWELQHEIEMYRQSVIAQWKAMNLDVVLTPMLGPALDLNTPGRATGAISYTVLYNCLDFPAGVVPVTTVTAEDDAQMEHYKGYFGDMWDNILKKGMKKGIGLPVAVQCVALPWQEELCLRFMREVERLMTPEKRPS", "assay": "Ex vivo FAAH activity in mouse brain after oral administration", "conditions": "0.1 mg·kg^−1 p.o., 1 hr after dosing", "summary_of_the_method": "(§1)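 Liver and half-brain were collected into FAAH membrane buffer (3 mM MgCl2, 1 mM EDTA, 50 mM Tris HCl, pH 7.4) and stored at −20°C. Homogenates (15 μg protein brain, 5 μg liver) were pre-incubated 15 min at 37°C. AEA + 3H‑AEA + BSA was added for 10 min (brain) or 7 min (liver), then charcoal. Scintillation counting gave % remaining activity versus controls after blank subtraction.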"}, "[3]": {"biological_target": "T2, human recombinant fatty acid amide hydrolase (FAAH) (Homo sapiens, UniProt O00519)", "T2 sequence (O00519 1-579)": "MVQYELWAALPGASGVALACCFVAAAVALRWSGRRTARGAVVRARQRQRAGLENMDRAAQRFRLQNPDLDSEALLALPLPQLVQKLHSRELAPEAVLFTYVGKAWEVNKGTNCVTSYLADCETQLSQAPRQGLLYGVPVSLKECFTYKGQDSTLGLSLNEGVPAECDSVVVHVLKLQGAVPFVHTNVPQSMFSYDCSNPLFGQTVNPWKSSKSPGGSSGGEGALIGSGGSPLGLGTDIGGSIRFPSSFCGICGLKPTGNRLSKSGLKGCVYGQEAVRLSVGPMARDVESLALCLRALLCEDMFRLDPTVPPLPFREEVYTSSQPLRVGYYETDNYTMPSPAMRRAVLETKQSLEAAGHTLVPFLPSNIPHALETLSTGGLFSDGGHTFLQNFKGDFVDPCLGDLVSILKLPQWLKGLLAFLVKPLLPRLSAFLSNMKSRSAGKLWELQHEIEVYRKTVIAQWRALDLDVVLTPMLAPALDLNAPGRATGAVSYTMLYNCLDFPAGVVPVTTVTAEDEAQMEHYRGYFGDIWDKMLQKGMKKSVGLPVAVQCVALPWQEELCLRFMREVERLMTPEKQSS", "assay": "FAAH activity in intact COS‐hFAAH cells", "assay_type": "cell-based", "conditions": "for IC50: read-out: IC50 [95% CI]"}, "[4]": {"biological_target": "T3, fatty acid amide hydrolase (Rattus norvegicus, UniProt P97612)", "T3 sequence (P97612 1-579)": "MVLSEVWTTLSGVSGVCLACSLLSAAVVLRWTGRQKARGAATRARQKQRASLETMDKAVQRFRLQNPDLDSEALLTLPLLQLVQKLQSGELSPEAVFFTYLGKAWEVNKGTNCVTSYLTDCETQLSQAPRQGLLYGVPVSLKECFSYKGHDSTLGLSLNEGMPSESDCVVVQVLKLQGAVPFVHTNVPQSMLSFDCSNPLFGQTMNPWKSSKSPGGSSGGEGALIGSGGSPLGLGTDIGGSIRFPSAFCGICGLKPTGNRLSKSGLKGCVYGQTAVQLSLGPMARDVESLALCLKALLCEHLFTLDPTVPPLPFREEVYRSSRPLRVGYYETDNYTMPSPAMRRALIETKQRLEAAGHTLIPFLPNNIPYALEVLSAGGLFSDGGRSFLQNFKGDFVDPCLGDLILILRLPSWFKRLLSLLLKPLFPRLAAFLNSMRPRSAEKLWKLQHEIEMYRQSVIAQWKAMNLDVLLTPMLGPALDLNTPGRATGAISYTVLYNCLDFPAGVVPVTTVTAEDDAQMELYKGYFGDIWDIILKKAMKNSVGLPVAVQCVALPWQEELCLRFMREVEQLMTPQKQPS", "assay": "Gel‐based competitive ABPP in vitro, TAMRA‐FP probe, rat brain fractions", "assay_type": "biochemical", "conditions": "1 hr", "summary_of_the_method": "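Rat brain membrane and soluble protein extracts (200 μg) were incubated 1 hr at room temperature with test compound at 1 nM–100 μM, DMSO vehicle or PMSF 3 mM. Active serine hydrolases were then labelled with TAMRA‑FP probe (2 μM final) for 1 hr at room temperature. Bands were visualized by in-gel fluorescence.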"}, "[5]": {"test_system": "229 assays for receptors, enzymes, transporters, ion channels, hormones, growth factors and inflammatory mediators", "assay_type": "binding", "conditions": "10 and 50 μM"}, "[6]": {"test_system": "brain fatty acid amides (AEA, PEA, OEA)", "assay": "Fatty acid amides", "assay_type": "in vivo", "conditions": "mouse brain, 8 hr", "summary_of_the_method": "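Frozen brains were thawed at 4°C and weighed. Each sample was extracted with chloroform:MeOH (2:1) plus 0.1 M phosphate buffer, pH 5.6. Deuterated internal standards were spiked in: AEA‑d8, PEA‑d4 and OEA‑d2 for the fatty acid amides, and 2‑AG‑d8 for 2‑AG.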"}, "[7]": {"assay": "Protein binding to cell homogenates", "assay_type": "in vitro ADME", "conditions": "500 μg·ml^−1 of protein"}, "[8]": {"biological_target": "T4, mouse liver fatty acid amide hydrolase (FAAH) (Mus musculus, UniProt O08914)", "T4 sequence (O08914 1-579)": "T1 sequence (O08914 1-579)", "assay": "Ex vivo FAAH activity in mouse liver after oral administration", "conditions": "0.1 mg·kg^−1 p.o., 1 hr after dosing", "summary_of_the_method": "as §1"}, "[9]": {"biological_target": "T5, rat brain fatty acid amide hydrolase (Rattus norvegicus, UniProt P97612)", "T5 sequence (P97612 1-579)": "T3 sequence (P97612 1-579)", "assay": "FAAH progression curves, kinetic constants k obs and k inact/K I", "assay_type": "biochemical", "conditions": "inhibition of rat brain FAAH, 37°C"}, "[10]": {"biological_target": "T6, rat brain fatty acid amide hydrolase (FAAH) (Rattus norvegicus, UniProt P97612)", "T6 sequence (P97612 1-579)": "T3 sequence (P97612 1-579)", "assay_type": "biochemical", "conditions": "read-out: IC50 [95% CI]", "summary_of_the_method": "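Rat brain membranes from Wistar rats, 10 μg protein, in 1 mM EDTA, 10 mM Tris, pH 7.6. Test compound at 1 nM–10 μM, pre-incubated with enzyme 5–60 min, or reaction started with enzyme when not pre-incubated. Substrate 2 μM AEA + 5 nM 3H‑AEA + 0.1% fatty acid-free BSA, 30 min at room temperature with agitation. Charcoal stop; supernatant 3H‑ethanolamine counted. Blank and vehicle controls; IC50 from normalized variable-slope sigmoidal fit.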"}}, "note": "Where two headings read alike, the source gives them in different places."}
{"smiles": "CN(C(=O)n1cnc(-c2cccnc2)c1)[C@H]1CC[C@H](O)CC1", "note": "[BIA 10‐2631, N‐((1R,4R)‐4‐hydroxycyclohexyl)‐N‐methyl‐4‐(pyridin‐3‐yl)‐1H‐imidazole‐1‐carboxamide]", "values": [{"measurement": "brain levels at all time points measured", "setting": "[1]", "result": "below the limit of quantification"}]}
{"smiles": "O=C(Nc1cnccc1Cl)N1CCN(Cc2ccc3c(c2)OC(F)(F)O3)CC1", "note": "[JNJ‐42165279]", "values": [{"measurement": "detection in cell lysates", "setting": "COS‐hFAAH cells", "result": "undetectable"}, {"measurement": "stability in cellular media over time", "setting": "COS‐hFAAH cells", "result": "stable"}, {"measurement": "inhibition of brain FAAH", "setting": "[2]", "result": 19.2, "unit": "%"}, {"measurement": "inhibition level above 30 nM", "setting": "[3]; 1‐ and 3‐hr periods", "result": "around 50%"}, {"measurement": "IC50", "setting": "[3]; incubation 1 hr", "result": 26.2, "unit": "nM"}, {"measurement": "IC50", "setting": "[3]; incubation 3 hr", "result": 25.1, "unit": "nM"}, {"measurement": "IC50", "setting": "[3]; incubation 24 hr", "result": 41.5, "unit": "nM"}, {"measurement": "concentration that completely inhibited the band corresponding to the MW of FAAH", "setting": "[4]", "result": 10, "unit": "µM"}, {"measurement": "off‐target activity at the sites studied", "setting": "[5]", "result": "some weak activity at just seven sites"}, {"measurement": "AEA", "setting": "[6]; 1 mg·kg^−1 p.o.", "result": "89.0 ± 20.6 % of control"}, {"measurement": "OEA", "setting": "[6]; 1 mg·kg^−1 p.o.", "result": "114.9 ± 13.36 % of control"}, {"measurement": "PEA", "setting": "[6]; 1 mg·kg^−1 p.o.", "result": "123.4 ± 11.2 % of control"}, {"measurement": "AEA", "setting": "[6]; 3 mg·kg^−1 p.o.", "result": "83.6 ± 9.1 % of control"}, {"measurement": "OEA", "setting": "[6]; 3 mg·kg^−1 p.o.", "result": "121.7 ± 10.2 % of control"}, {"measurement": "PEA", "setting": "[6]; 3 mg·kg^−1 p.o.", "result": "138.3 ± 19.4 % of control"}, {"measurement": "AEA", "setting": "[6]; 10 mg·kg^−1 p.o.", "result": "86.5 ± 4.8 % of control"}, {"measurement": "OEA", "setting": "[6]; 10 mg·kg^−1 p.o.", "result": "147.3 ± 13.8 % of control"}, {"measurement": "PEA", "setting": "[6]; 10 mg·kg^−1 p.o.", "result": "205.6 ± 37.0 % of control"}, {"measurement": "AEA", "setting": "[6]; 30 mg·kg^−1 p.o.", "result": "95.5 ± 2.5 % of control"}, {"measurement": "OEA", "setting": "[6]; 30 mg·kg^−1 p.o.", "result": "234.9 ± 46.8 % of control"}, {"measurement": "PEA", "setting": "[6]; 30 mg·kg^−1 p.o.", "result": "382.2 ± 103.5 % of control"}, {"measurement": "mean % free fraction ± SD", "setting": "[7]", "result": "64.3 ± 4.0", "unit": "%"}, {"measurement": "inhibition of liver FAAH", "setting": "[8]", "result": 25.5, "unit": "%"}, {"measurement": "k inact/K I", "setting": "[9]", "result": "5,092 M·s^−1"}, {"measurement": "IC50", "setting": "[10]; pre‐incubation 0 min", "result": 472, "unit": "nM"}, {"measurement": "IC50", "setting": "[10]; pre‐incubation 5 min", "result": 365, "unit": "nM"}, {"measurement": "IC50", "setting": "[10]; pre‐incubation 15 min", "result": 272, "unit": "nM"}, {"measurement": "IC50", "setting": "[10]; pre‐incubation 30 min", "result": 221, "unit": "nM"}, {"measurement": "IC50", "setting": "[10]; pre‐incubation 45 min", "result": 161, "unit": "nM"}, {"measurement": "IC50", "setting": "[10]; pre‐incubation 60 min", "result": 94.3, "unit": "nM"}]}
{"smiles": "CN(C(=O)n1cnc(-c2ccc[n+]([O-])c2)c1)[C@H]1CC[C@H](O)CC1", "note": "[BIA 10‐2639, 3‐(1‐(((1R,4R)‐4‐hydroxycyclohexyl)(methyl)carbamoyl)‐1H‐imidazol‐4‐yl)pyridine 1‐oxide]", "values": [{"measurement": "brain levels at all time points measured", "setting": "[1]", "result": "below the limit of quantification"}]}
